T cruzi repl: inhibitors of intracellular T. cruzi growth, primary screen, luminescence, NIH3T3 host cells. AID 1885, 2009. inhibition, % (concentration not given with the values). 1.4% of 300,000 active. T. cruzi beta-gal in NIH3T3, 90 h;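 active means mean inhibition across valid replicates above about 55%, limit read from the data; inconclusive means mean below that limit but half or more replicates reach it; inactive means mean below it, under half of replicates reach it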;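 further: signal also drops with host cell toxicity which is not excluded here; 0% = plate median of DMSO wells and 100% = zero luminescence signal; higher percent means less beta-gal luminescence so fewer parasites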
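Incubation – ≥90 h infection period, 3 h prior cell attachment · System – NIH/3T3 fibroblasts plus reporter T. cruzi · Doses – compound pinned at 50 nL/well, DMSO · Read-out basis – percent inhibition of parasite-derived β-gal signal · Signal – luminescent β-galactosidase signal after 60 min lysis · Also added – 5000 T. cruzi trypomastigotes/well · Medium – Low-serum DMEM with 2% FBS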
CaV13 ICDI inh: Disruptors of the CACNA1D IQ motif to Ca2+-dependent inactivation inhibitor domain association, primary screening, Förster resonance energy transfer in intact living …; HEK cells, CFP/YFP FRET ICDI-IQ, plate reader, 10 min; percent FRET-ratio fall versus neutral wells; inhibition, % at 12.3 µM; 0.098% of 340,000 active;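 active means mean replicate inhibition of at least 30% and at least 1% of replicates passing that level; inconclusive means only one of the two criteria is met; inactive means neither criterion is met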;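 further: 0% = median of the neutral control wells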
HSF-1 act: HSF-1 activators, primary screen, NIH3T3-HGL cells, MG132 stress, luminescence, single point; activation, % at 9 µM; AID 504408, 2011; NIH3T3-HGL HSF-1 luciferase reporter, 8 h; 100% = twice DMSO control signal; 1.7% of 300,000 active;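 active means mean replicate activation of at least 50% with a set share of replicates each reaching 50%; inconclusive means only one of those two conditions met; inactive means mean below 50% and too few replicates reaching it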;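 further: 0% = median of the neutral control wells and 100% = twice that signal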
PvdQ inh: P. aeruginosa PvdQ acylase inhibitors, primary screen, biochemical, fluorescence, plate reader and imaging, single point; PvdQ acylase [Pseudomonas aeruginosa LESB58]; inhibition, % at 10 µM; purified PvdQ acylase; AID 488965, 2010; 0.063% of 340,000 active; in the data active means inhibition above about 30%, passing the limit was not always enough; inconclusive means no clear call, values can overlap the other calls;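 further: 0% = vehicle neutral wells and 100% = reference inhibitor wells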
PfHsp90 set2: growth inhibition of PfHsp90-expressing yeast, primary screen, antimalarial PfHsp90 inhibitor project, S. cerevisiae, BacTiter-Glo luminescence, single point, set 2 | inhibition, % at 9.4 µM | AID 504621, 2011 | 0.32% of 310,000 active | BacTiter-Glo ATP, 48 h; yeast lacking PDR1 and PDR3 efflux regulators;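 active means every replicate shows inhibition above about 80%, whatever the replicate mean, limit read from the data; inconclusive means mean inhibition reaches the set limit but some replicate falls short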;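 further: 0% = DMSO neutral controls and 100% = 20 µM radicicol positive controls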
N-glyco inh: increase of ERlucT glycosylation luciferase signal, primary screen, N-linked glycosylation inhibitor project, D54 ERlucT cells, luminescence, set 2; D54 ERlucT glycosylation luciferase reporter, 24 h; percent of 100 nM tunicamycin response; reporter increase, % at 12.5 µM; 0.23% of 360,000 active; AID 588692, 2011;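 active means mean luciferase reporter signal, scaled so untreated is 0 and the glycosylation-blocking control 100, at or above a set limit in every replicate; inconclusive means mean reaches the limit but not every replicate does; inactive means mean below the limit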;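 further: luciferase carries N-glycosylation sites so blocking glycosylation raises the light; 0% = median of neutral control wells and 100% = median of 100 nM tunicamycin wells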
The depositor's hits bear a star; ? = inconclusive; . = no result shown; + = active, no number. An excerpt weighted towards active compounds, which were near 3% of everything screened.

SMILES	T cruzi repl	CaV13 ICDI inh	HSF-1 act	PvdQ inh	PfHsp90 set2	N-glyco inh
Cc1nnc(N/N=C/c2ccc(-c3ccccc3F)o2)n1N	0.8	-4.7	36.8	0.9	-22.8	8.2
O=C(N/N=C\c1ccc(CNS(=O)(=O)c2ccc(Cl)cc2)o1)C(=O)Nc1ccc(Oc2ccccc2)cc1	.	-7.7	.	-5.3	-0.8	51.8*
Cc1ccc2nc(-c3ccncc3)c(NC3CCCCC3)n2c1	60.3*	4.4	27.2	-10.1	-7.7	0.1
O=C(Nc1ccc(S(=O)(=O)N2CCOCC2)cc1)c1ccc([N+](=O)[O-])s1	72.3*	-5.8	41.8	1.0	-1.7	4.3
CN(C)CCCN(C(=O)c1ccc([N+](=O)[O-])s1)c1nc2cc3c(cc2s1)OCCO3	33.3	-6.2	-35.5	-11.7	-0.6	-2.1
Cc1ccc(/C=C2\OC(=O)c3ccccc32)cc1	-19.9	-7.5	59.3*	5.7	1.3	2.2
COC(=O)[C@]12C[C@H](CC(=O)N3CCN(C(=O)C4CC4)CC3)C(=O)N(CCC3=CCCCC3)C1=C[C@H](COCc1ccccc1)O[C@@H]2C	.	-9.4	.	.	.	.
Cc1nn(Cc2ccc(Cl)cc2Cl)c(C)c1NC(=O)c1ccc(COc2cc(Cl)ccc2Cl)o1	59.5*	0.0	17.0	-2.5	-17.6	-7.0
Brc1cc2c(cc1C1OCCCO1)OCO2	.	-6.6	.	19.1	8.5	1.8
Cc1cccc(-c2cnc(C(O)c3ccc(Cl)cc3C)[nH]2)c1 (stereo not given)	.	-9.5	.	.	.	4.2
CC(C)CCN(CCC(C)C)CC(O)Cn1c2ccccc2c(=O)c2ccccc21 (stereo not given)	22.4	+	-11.8	-9.6	17.5	-8.8
COc1ccccc1CN1CCN(Cc2nc(Cc3ccccc3)no2)CC1	63.3*	8.6	-0.3	-0.2	-14.4	2.2
CCc1nc2ccc(C(=O)Nc3ccc(C(N)=O)cc3)cn2c1N(CCC(C)C)CCN(C)C	.	-4.7	.	.	.	10.2
O=C(Nc1ccc(-c2ccco2)cc1)C1CCCN(Cc2ccco2)C1 (stereo not given)	.	37.2*	.	.	.	1.2
CCCOc1ccc(-c2nc(SCc3ccccc3)[nH]c(=O)c2C#N)cc1OC	56.1*	-3.0	-1.6	9.0	51.8	0.5
CC(CNC(=O)[C@@H](Cc1ccccc1)NC(=O)[C@H]1O[C@@H](n2ccc(=O)[nH]c2=O)[C@H](O)[C@@H]1O)c1ccccc1 (stereo not given in full)	.	-2.9	.	.	.	.
COc1cccc(NC(=O)c2nnn(Cc3ccc(Br)cc3F)c2N)c1	41.1	-1.5	70.0*	-9.4	-1.6	-1.4
COCCN(Cc1cn[nH]c1-c1ccc2cc(OC)ccc2c1)C(C)C	65.5*	-1.0	56.3*	-12.1	4.9	-0.8
CC(C)(C)C(=O)/C(=C/c1ccc(Cl)cc1)n1cncn1	17.9	-2.1	150.3*	-13.7	-21.6	-22.5
COc1cc(CNCCc2ccc(S(N)(=O)=O)cc2)ccc1OCc1ccc(Cl)cc1	65.8*	-7.3	29.6	0.6	-5.7	-7.7
O=C(N/N=C/c1sc(N2CCOCC2)nc1-c1ccccc1)c1cccc(S(=O)(=O)N2CCCC2)c1	77.3*	-14.7	-6.0	0.3	-23.8	-5.2
c1ccc(-c2nc3ccccc3nc2-c2ccc(CN3CCC4(CC3)CNc3ccccc34)cc2)cc1	.	-10.9	.	.	.	.
COc1ccccc1CN1CCN(Cc2nc(-c3ccccc3)no2)CC1	53.4	1.0	15.4	-13.0	26.6	0.7
CCc1ccc(N=c2c([N+](=O)[O-])nn(-c3ccccc3)n2O)cc1	56.2*	.	0.8	10.7	-3.0	1.3
CC1COCC(C)N1C1=C(Cl)C(=O)c2ccccc2C1=O (stereo not given)	.	-8.3	.	-13.8	-22.4	34.4*
SMILES	T cruzi repl	CaV13 ICDI inh	HSF-1 act	PvdQ inh	PfHsp90 set2	N-glyco inh
CC(C)c1ccc(-n2cnn(-c3ncccc3[N+](=O)[O-])c2=O)cc1	6.4	6.0	53.7*	-15.8	-34.6	-10.5
Cc1cc(O)cc(=O)n1-c1cccc(Br)c1	.	-1.4	.	.	.	.
O=C(Nc1cc(C(F)(F)F)ccc1-n1cncn1)c1ccc(-c2ccccc2)cc1	73.5*	-4.3	-2.1	-13.7	59.5	2.1
Cc1ccc(OCCCn2c(CO)nc3ccccc32)cc1	-2.0	-5.0	-14.8	2.0	0.1	0.4
O=C1OC(c2ccccc2)(c2cc(Br)c(O)c(Br)c2)c2ccccc21 (stereo not given)	.	-3.8	.	-13.6	114.9*	-0.7
COC(=O)C1=CN(Cc2ccc(F)cc2)C=C(C(=O)OC)C1c1cc(OC)c(OC)c(OC)c1	15.9	-18.9	18.2	-12.6	-26.0	0.1
COc1cccc(/C=C2\C(=O)N(c3cccc(C)c3)C(=O)c3ccccc32)c1	-18.2	-2.4	0.8	-8.5	-58.4	2.4
CCOc1cc(/C=N/Nc2nnc(C)n2N)ccc1O	-4.0	-18.0	58.3*	3.3	9.3	10.4
O=C(Nc1ccc(Cl)cc1)Nc1ccc(Cl)c(Cl)c1	.	-5.2	.	.	.	.
O=C1C=CC(c2c[nH]c3ccccc23)CC1 (stereo not given)	.	-6.6	.	.	.	.
CSc1ccc(/C=N\Nc2nncn2N)cc1	-12.4	-4.8	94.9*	-12.8	-0.1	5.8
COc1ccc(OCC2CN(C3CCCC3)S(=O)(=O)CCO2)cc1 (stereo not given)	.	-3.1	.	.	.	.
O=C(NCc1ccccc1)[C@@H]1CCCN1C(=O)[C@H]1CCCN1C(=O)c1ccccc1	.	-11.5	.	.	.	.
COc1cc2nc(N(C)C)nc(N)c2cc1OC	62.8*	-4.6	4.0	-0.4	.	47.6*
O=C(CNc1ccc2ccccc2c1)N/N=C/c1ccc([N+](=O)[O-])o1	68.5*	-3.3	46.7	-16.9	-7.2	17.9
NC(=S)N/N=C/c1ccc(C23CC4CC(CC(C4)C2)C3)cc1	77.4*	.	-6.9	.	.	.
CN1CCN(CCCNC(=O)c2ccc(/C=C3/Sc4ccccc4N(Cc4cccc(Cl)c4)C3=O)cc2)CC1	57.7*	-1.0	9.6	4.3	36.5	-8.7
CCN(Cc1ccccc1)C(=O)COC(=O)c1cc(S(=O)(=O)Nc2ccccc2OC)ccc1O	.	-5.2	.	-14.5	-2.2	3.0
CN(C)S(=O)(=O)c1cccc(C(=O)NCC(=O)NC2CCN(Cc3ccccc3)CC2)c1	1.1	-4.9	8.7	-3.0	-8.0	-0.5
